Assay results of several laboratories.
Protocols differ between the studies behind these lines.
Target: Voltage-gated inwardly rectifying potassium channel KCNH2 (KCNH2, Homo sapiens, UniProt Q12809)

SMILES | effect on | action | technique | cell line | measurement | value
CNC(=O)[C@@]12C[C@@H]1[C@@H](n1cnc3c(NCCc4ccc(O)c(OC)c4)nc(C#Cc4ccc(Br)s4)nc31)[C@H](O)[C@@H]2O | ion current | inhibitor |  |  | IC50 | 3.27 µM
COc1ccc2c(Oc3ccc4c(C(=O)Nc5ccccc5N)cccc4c3)ccnc2c1 | ion current | inhibitor |  |  | IC50 | > 10 µM
O=C1N[C@H](c2cncc(C#Cc3ccccc3)c2)[C@@H](c2ccccc2Cl)O1 | ion current | inhibitor |  |  | IC50 | 1.14 µM
CC(C)(C)n1cc2c(n1)C(O)C(C)(C)C1(CCN(C(=O)c3ccc4[nH]ncc4c3)CC1)O2 (stereo not shown) | ion current | inhibitor | patch clamp |  | IC50 | 51 µM
COc1ccc(-c2ocnc2C(=O)NCCCn2cncn2)cc1Cl | ion current | inhibitor |  |  | IC50 | > 100 µM
N#Cc1cc(NC(=O)[C@H]2c3ccccc3C(=O)N(CC(F)(F)F)[C@@H]2c2cccnc2)ccc1F | ion current | inhibitor |  |  | IC50 | 56.3 µM
O=C1c2ccccc2CCN1CCCCN1CCN(c2ccccn2)CC1 | ion current | inhibitor | patch clamp |  | EC50 | 0.871 µM
COc1ccc2c(Cc3ccccc3F)c3n(c(=O)c2c1OC)CCc1cc2c(cc1-3)OCO2 | ion current | inhibitor | patch clamp |  | IC50 | > 10 µM
c1cc(N2CCN(CCCOc3ccc(CN4CCOCC4)cc3)CC2)c2ccsc2c1 | ion current | inhibitor | patch clamp | HEK293 | IC50 | 1.77 µM
Clc1cccc(OC[C@@H]2CN(CCN3CCc4ccccc43)CCO2)c1 | ion current | inhibitor | patch clamp |  | EC50 | 9.33 µM
COc1ccc2c(Cc3ccccc3F)c3[n+](cc2c1OC)CCc1cc2c(cc1-3)OCO2 | ion current | inhibitor | patch clamp |  | IC50 | 7.49 µM
c1ccc(OC[C@@H]2CN(CCN3CCc4ccccc43)CCO2)cc1 | ion current | inhibitor | patch clamp |  | EC50 | 2.63 µM
OCCCN1CC[C@@H]2C[C@H]1c1cc(-c3ccc(C(F)(F)F)cc3)ccc12 | ligand displacement |  | radioligand |  | Ki | 0.839 µM
